{
  "source": "paper PMC8721161",
  "about": "(International Journal of Nanomedicine, 2021)",
  "key": {"[1]": {"assay": "In vitro dissolution / drug release study", "format": "physicochemical", "settings": "0.1 M phosphate buffer pH 6.8, 37±0.5 °C, dialysis bag, up to 12 h", "outline": "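Free test compound, its cyclodextrin complex and the complex-loaded chitosan nanoparticles were placed in dialysis bags presoaked overnight. Medium was 100 mL of 0.1 M phosphate buffer, pH 6.8, at 37±0.5 °C. Samples were 0.45 µm filtered and assayed by UV at 388 nm.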"}, "[2]": {"system": "α-glucosidase enzyme", "assay": "Alpha-glucosidase enzyme inhibition activity", "format": "biochemical", "settings": "concentration not given", "outline": "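Enzyme was 0.02 U/μL α-glucosidase in 0.2 M sodium phosphate buffer, pH 6.8. Enzyme and buffer were preincubated 20 min with test compound in DMSO at 1000, 500, 250, 125 or 62.5 μg/mL. 0.02 M PNPG substrate was added for a further 30 min. The reaction was stopped with 0.2 M Na2CO3. Released p-nitrophenol was read at 405 nm and % inhibition calculated by formula.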"}, "[3]": {"assay": "In vivo pharmacokinetic study, single oral dose, EPL in rabbit plasma by HPLC", "set-up": "species or system rabbits (Oryctolagus cuniculus)", "outline": "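Non-pregnant adult rabbits (2.5±0.1 kg) in three groups of six got a single oral dose of free compound, complex or nanoparticles. Jugular blood went into EDTA at set times, was spun 12,000 rpm 30 min, and plasma stored −70 °C. Perchloric acid precipitation preceded C18 HPLC (acetonitrile:KH2PO4 60:40, pH 4.0; 388 nm; plasma calibration 0.02–10 μg/mL). Non-compartmental log-linear trapezoidal analysis gave parameters; mean±SD.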"}},
  "data": [
    {"compound": "CC(/C=C1\\SC(=S)N(CC(=O)O)C1=O)=C\\c1ccccc1", "note": "[EPL, Epalrestat]", "values": [
      {"measurement": "cumulative drug release (%)", "setting": "[1]", "result": "20–25%"},
      {"measurement": "potency against α-glucosidase enzyme inhibition", "setting": "[2]", "result": "greater than 70%"},
      {"measurement": "Cmax", "setting": "[3]; plasma, po", "result": "4750 ± 3640", "unit": "ng/mL"},
      {"measurement": "AUC", "setting": "[3]; plasma, po, AUC0-α, single oral dose, mean±SD", "result": "192 ± 165", "unit": "µg·h/mL"},
      {"measurement": "AUC0-α", "setting": "[3]; single oral dose, mean±SD", "result": "191.5 ± 164.63", "unit": "µg·h/mL"},
      {"measurement": "MRT", "setting": "[3]; single oral dose, mean±SD", "result": "47.22±3.88", "unit": "H"},
      {"measurement": "T1/2 (elimination half-life)", "setting": "[3]; single oral dose, mean±SD", "result": 4, "unit": "H"}
    ]}
  ]
}
